This is an account of results in PMC9279635 (Acta Pharmaceutica Sinica. B, 2021).

Experiment [1] concerns bleomycin-induced pulmonary fibrosis. Kind of experiment: BLM induced mouse lung fibrosis. The format is in vivo, mice (C57BL/6). In a few lines:
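Bleomycin (1.7 U/kg) or saline is given intratracheally to mice. After 7 days, test compound is dosed once daily for 21 days (n = 6–9/group). Body weight is tracked over the period. On day 21, lung sections are stained with H&E, F4/80, Masson and COL-1, and H&E and Masson sections are scored. Data are mean ± SEM, analysed by one-way ANOVA with Fisher's LSD.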

The next experiment deals with KDR (Homo sapiens, UniProt P35968). Kind of experiment: ELISA kinase assay, KDR. The settings on record: for KDR inhibition ratio: 10 nmol/L. The format is biochemical.
KDR, sequence (P35968 20-1356): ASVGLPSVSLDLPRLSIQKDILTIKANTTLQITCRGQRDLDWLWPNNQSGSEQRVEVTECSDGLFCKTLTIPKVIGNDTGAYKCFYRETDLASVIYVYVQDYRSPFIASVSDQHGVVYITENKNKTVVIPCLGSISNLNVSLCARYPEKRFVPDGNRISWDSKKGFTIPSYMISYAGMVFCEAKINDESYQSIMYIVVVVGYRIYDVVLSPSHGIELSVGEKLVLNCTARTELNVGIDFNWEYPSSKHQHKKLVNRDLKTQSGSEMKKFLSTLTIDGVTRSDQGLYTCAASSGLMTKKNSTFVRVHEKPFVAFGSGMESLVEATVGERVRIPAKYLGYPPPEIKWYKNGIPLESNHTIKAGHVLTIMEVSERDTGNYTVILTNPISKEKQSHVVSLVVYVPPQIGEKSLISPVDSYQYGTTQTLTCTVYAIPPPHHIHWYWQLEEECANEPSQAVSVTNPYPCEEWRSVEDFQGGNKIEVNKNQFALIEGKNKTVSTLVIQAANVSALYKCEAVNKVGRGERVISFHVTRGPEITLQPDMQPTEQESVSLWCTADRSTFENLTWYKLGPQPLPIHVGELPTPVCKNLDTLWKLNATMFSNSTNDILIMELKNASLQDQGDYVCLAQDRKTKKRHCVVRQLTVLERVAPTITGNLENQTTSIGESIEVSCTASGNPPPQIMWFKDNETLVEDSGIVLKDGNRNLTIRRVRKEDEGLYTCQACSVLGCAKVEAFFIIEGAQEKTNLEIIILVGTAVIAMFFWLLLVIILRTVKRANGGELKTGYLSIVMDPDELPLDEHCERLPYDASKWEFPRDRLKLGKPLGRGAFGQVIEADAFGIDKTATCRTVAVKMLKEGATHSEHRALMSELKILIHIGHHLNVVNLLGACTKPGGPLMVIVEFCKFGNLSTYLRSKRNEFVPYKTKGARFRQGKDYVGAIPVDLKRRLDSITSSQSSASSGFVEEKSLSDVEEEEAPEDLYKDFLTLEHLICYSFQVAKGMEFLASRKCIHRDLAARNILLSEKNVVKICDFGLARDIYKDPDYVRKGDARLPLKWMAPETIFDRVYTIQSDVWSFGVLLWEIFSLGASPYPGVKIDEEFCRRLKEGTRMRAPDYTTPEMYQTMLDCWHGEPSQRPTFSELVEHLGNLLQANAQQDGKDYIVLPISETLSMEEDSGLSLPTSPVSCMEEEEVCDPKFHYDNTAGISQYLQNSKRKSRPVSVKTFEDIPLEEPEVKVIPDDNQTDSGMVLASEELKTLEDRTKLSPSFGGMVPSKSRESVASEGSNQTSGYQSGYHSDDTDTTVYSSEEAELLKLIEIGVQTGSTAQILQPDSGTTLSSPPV
A further experiment addresses DDR1 (Homo sapiens, UniProt Q08345). Kind of experiment: ELISA kinase assay, DDR1. The format is biochemical.
The next experiment has as its target ABL (Homo sapiens, UniProt P00519). Kind of experiment: Kinase selectivity test, ABL. The format is biochemical. The settings on record: 10 nmol/L.
Another experiment has as its target T1, Flt-3 (Homo sapiens, UniProt P36888).
T1 sequence (P36888 27-993): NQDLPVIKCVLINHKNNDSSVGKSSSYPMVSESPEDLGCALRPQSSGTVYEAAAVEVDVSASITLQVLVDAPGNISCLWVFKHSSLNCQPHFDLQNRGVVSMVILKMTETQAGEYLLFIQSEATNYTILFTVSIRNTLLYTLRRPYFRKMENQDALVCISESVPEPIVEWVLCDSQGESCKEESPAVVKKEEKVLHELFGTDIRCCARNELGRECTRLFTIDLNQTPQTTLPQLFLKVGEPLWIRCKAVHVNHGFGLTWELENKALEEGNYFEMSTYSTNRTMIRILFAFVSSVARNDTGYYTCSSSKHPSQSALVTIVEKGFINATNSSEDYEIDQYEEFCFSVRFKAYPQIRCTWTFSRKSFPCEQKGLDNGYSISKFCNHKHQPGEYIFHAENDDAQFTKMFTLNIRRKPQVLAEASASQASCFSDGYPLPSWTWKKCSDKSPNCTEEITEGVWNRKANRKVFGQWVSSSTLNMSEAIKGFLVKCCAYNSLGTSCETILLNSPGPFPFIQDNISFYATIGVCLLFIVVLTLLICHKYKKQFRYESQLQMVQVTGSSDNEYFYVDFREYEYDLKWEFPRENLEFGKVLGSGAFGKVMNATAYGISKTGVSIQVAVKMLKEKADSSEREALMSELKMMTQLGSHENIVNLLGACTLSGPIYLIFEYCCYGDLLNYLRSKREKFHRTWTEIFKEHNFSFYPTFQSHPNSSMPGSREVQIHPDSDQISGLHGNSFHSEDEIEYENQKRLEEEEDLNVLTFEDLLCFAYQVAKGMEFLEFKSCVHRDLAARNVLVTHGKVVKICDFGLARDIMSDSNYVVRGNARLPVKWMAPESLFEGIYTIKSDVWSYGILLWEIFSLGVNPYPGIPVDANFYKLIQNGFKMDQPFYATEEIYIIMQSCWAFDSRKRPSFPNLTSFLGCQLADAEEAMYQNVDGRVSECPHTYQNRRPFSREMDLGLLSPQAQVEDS
Kind of experiment: ELISA kinase assay, Flt-3. The format is biochemical. The settings on record: read-out: Flt-3 inhibition@100 nmol/L.

In experiment [2] the test system is DDR2 phosphorylation in MRC-5. Kind of experiment: DDR2 phosphorylation in TGF-β stimulated MRC-5. The format is cell-based. The settings on record: 1 μmol/L, MRC-5, 24 h TGF-β stimulation. In a few lines: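 Confluent MRC-5 fibroblasts are stimulated with TGF-β (5 ng/mL) and treated with a range of test compound concentrations for 24 h. Western blots are probed for phospho-DDR2, fibronectin, α-SMA, with GAPDH as loading control.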

The target of a further experiment is ErbB4 (Homo sapiens, UniProt Q15303). Kind of experiment: Kinase selectivity test, ErbB4. As to conditions: 10 nmol/L. The format is biochemical.
The next experiment addresses EPH-A2 (Homo sapiens, UniProt P29317). Kind of experiment: Kinase selectivity test, EPH-A2. The format is biochemical. As to conditions: 10 nmol/L.
The target in another experiment is ALK (Homo sapiens, UniProt Q9UM73). Briefly: Kinase selectivity test, ALK. The format is biochemical. The settings on record: 1 μmol/L.
The target in another experiment is T2, AXL (Homo sapiens, UniProt P30530).
T2 sequence (P30530 26-894): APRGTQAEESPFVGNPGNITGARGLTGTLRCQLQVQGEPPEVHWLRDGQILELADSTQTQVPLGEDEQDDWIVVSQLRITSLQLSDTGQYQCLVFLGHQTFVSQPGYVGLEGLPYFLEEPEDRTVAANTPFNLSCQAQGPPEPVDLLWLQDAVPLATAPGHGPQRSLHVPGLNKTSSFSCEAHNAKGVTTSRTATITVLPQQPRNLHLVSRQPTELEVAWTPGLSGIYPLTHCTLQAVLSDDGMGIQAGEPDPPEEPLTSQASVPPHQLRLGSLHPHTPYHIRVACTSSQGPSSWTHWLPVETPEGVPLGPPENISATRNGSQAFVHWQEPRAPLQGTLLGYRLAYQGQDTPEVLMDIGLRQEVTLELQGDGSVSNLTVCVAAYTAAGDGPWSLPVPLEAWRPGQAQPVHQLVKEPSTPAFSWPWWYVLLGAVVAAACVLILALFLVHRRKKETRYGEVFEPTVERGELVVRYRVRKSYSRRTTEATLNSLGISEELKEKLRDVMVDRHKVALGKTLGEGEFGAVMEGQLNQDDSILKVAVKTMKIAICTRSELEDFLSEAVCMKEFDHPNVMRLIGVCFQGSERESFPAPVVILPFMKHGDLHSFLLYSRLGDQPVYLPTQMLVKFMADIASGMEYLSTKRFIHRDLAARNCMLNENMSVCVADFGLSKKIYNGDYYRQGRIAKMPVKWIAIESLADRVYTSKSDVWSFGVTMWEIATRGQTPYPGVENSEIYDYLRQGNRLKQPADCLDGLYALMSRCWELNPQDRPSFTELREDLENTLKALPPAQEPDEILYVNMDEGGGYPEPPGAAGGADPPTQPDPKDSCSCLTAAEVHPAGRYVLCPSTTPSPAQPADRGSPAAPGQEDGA
Briefly: Kinase selectivity test, AXL. The format is biochemical. The settings on record: 10 nmol/L.

A further experiment has as its target c-Src (Homo sapiens, UniProt P12931). Briefly: Kinase selectivity test, c-Src. As to conditions: 10 nmol/L. The format is biochemical.
The next experiment concerns the target FGFR-1 (Homo sapiens, UniProt P11362). Briefly: Kinase selectivity test, FGFR-1. The format is biochemical. As to conditions: 10 nmol/L.
A further experiment concerns the target VEGFR-1 (Homo sapiens, UniProt P17948). Kind of experiment: Kinase selectivity test, VEGFR-1. The format is biochemical. As to conditions: 10 nmol/L.
Another experiment has as its target RET (Homo sapiens, UniProt P07949). Kind of experiment: ELISA kinase assay, RET. The format is biochemical.
A further experiment deals with PDGFR. Briefly: Kinase selectivity test, PDGFR. The format is biochemical. The settings on record: 10 nmol/L.

DDR1, sequence (Q08345 19-913): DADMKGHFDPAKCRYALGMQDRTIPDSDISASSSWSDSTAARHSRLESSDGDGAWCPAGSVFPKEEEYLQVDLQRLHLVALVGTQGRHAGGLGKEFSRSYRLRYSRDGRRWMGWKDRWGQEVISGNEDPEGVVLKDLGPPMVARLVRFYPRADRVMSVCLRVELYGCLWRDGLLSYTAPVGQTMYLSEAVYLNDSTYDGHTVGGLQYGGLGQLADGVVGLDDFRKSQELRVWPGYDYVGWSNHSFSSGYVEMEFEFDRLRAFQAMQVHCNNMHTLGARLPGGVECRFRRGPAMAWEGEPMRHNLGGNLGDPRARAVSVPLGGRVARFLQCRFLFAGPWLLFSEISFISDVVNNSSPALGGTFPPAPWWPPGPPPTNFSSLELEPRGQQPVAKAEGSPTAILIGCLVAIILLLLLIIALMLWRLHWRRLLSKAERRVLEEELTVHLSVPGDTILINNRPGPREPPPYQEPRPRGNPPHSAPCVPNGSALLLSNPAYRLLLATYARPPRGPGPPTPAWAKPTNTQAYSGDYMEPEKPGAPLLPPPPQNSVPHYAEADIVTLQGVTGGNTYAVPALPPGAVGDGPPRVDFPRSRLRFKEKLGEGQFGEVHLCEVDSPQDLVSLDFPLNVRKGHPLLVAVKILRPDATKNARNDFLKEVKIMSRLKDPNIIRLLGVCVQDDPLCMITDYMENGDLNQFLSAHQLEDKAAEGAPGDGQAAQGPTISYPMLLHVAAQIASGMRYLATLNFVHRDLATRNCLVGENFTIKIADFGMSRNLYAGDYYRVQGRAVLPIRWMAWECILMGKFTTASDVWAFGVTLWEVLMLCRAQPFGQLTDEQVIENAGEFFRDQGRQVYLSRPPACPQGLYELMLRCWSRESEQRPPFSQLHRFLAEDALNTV
ABL, sequence (P00519 whole entry): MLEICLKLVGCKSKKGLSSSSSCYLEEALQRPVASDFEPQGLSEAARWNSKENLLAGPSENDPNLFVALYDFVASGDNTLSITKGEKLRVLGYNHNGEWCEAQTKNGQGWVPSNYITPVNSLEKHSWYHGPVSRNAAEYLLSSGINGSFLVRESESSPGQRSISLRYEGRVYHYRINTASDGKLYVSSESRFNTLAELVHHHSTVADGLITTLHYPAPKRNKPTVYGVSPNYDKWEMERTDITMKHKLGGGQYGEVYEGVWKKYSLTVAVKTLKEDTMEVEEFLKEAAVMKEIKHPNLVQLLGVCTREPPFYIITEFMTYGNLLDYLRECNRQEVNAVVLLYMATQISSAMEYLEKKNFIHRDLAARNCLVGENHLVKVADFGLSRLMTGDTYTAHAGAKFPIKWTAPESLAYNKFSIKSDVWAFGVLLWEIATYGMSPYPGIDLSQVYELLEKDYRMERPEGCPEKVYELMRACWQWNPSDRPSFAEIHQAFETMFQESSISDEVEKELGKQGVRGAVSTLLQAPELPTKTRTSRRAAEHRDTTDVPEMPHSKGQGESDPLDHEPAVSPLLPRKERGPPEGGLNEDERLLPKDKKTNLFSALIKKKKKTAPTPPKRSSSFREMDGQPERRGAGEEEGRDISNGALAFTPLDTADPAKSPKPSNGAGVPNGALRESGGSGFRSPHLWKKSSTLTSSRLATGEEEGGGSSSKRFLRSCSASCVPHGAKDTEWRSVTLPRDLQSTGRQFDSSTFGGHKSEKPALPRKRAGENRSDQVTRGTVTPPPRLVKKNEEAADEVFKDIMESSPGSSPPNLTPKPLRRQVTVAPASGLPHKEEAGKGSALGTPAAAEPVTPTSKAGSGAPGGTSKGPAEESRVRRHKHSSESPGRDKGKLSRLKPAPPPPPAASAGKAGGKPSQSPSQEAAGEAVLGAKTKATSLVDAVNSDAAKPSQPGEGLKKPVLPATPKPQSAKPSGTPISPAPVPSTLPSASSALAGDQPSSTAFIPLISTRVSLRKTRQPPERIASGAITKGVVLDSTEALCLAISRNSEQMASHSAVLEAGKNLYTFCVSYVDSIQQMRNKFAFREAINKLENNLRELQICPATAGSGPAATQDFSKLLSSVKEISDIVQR
RET, sequence (P07949 29-1114): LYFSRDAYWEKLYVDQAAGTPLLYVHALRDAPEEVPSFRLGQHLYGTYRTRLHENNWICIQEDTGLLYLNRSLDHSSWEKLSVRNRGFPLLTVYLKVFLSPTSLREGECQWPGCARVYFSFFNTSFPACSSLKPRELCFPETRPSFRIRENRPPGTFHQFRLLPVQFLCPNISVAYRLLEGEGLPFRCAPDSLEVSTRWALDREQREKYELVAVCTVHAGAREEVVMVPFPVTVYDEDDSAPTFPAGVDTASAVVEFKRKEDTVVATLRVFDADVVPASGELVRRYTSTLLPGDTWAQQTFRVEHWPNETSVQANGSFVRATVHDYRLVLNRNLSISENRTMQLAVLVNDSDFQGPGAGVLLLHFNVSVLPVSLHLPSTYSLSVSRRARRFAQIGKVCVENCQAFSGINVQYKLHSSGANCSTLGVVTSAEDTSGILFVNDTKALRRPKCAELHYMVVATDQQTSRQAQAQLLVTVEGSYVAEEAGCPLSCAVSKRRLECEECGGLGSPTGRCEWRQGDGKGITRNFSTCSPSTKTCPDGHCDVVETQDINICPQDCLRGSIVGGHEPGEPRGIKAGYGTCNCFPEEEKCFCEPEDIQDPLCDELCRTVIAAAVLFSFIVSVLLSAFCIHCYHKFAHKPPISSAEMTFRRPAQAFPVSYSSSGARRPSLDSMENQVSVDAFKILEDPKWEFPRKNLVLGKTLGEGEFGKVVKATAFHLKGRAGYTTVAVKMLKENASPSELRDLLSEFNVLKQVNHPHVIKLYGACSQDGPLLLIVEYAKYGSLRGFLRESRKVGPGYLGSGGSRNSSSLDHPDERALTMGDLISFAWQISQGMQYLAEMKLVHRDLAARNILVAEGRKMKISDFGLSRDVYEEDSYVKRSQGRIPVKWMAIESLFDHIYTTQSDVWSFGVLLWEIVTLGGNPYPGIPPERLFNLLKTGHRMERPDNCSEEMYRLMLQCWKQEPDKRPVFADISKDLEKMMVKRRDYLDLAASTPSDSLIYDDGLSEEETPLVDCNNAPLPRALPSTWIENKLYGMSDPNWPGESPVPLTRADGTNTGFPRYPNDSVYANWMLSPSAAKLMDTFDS
c-Src, sequence (P12931 whole entry): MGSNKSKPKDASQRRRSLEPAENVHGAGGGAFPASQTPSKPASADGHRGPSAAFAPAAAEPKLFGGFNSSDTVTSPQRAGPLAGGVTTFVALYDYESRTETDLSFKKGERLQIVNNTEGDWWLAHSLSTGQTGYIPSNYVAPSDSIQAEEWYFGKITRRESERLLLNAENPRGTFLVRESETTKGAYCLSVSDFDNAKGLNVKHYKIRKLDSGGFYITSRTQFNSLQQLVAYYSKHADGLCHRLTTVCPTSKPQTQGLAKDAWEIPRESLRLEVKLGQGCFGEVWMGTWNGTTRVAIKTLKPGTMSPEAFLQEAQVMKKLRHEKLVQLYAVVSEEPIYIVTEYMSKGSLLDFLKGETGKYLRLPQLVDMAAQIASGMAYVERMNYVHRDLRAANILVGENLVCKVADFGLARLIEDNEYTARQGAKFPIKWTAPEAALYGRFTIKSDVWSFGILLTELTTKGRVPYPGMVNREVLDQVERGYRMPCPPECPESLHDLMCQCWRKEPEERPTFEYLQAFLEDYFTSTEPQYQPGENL

As for `COC(=O)c1ccc2c(c1)NC(=O)/C2=C(\Nc1ccc(N(C)C(=O)CN2CCN(C)CC2)cc1)c1ccccc1` [nintedanib], the “weight of mice at the end of the treatment” value in experiment [1] (60 mg/kg once daily) is 24.54 ± 2.09 g. In [1] (BLM mice, 60 mg/kg), the weight recovery ratio was determined as 12.93%. The compound also registered a Masson score in experiment [1] (BLM mice, 60 mg/kg, vehicle 2.67 ± 0.57, scale 1–4) of 1.89 ± 0.55.
As to `O=C(Nc1cccc(C(F)(F)F)c1)c1ccc(C2CC2)c(-c2ccc3nc(Nc4cnn(C5CC5)c4)ncc3c2)c1` [Compound 36, 4-Cyclopropyl-3-(2-((1-cyclopropyl-1H-pyrazol-4-yl)amino)quinazolin-6-yl)-N-(3-(trifluoromethyl)phenyl)benzamide], the KDR inhibition ratio entry on KDR is reported as “over 50%”. Besides, the values for the inhibition at 0.1 µM at KDR (read-out: KDR inhibition @100 nmol/L) and on Flt-3 were 100% and 0%, respectively. Besides, the IC50 against DDR1 was determined as 16 nM. Also, the ABL inhibition ratio result on ABL is given as “over 50%”. In addition, the “inhibition of DDR2 phosphorylation” value in [2] was “high inhibitory activity”.
Regarding `Cc1ccc(C(=O)Nc2cccc(C(F)(F)F)c2)cc1-c1ccc2nc(Nc3cnn(C)c3)ncc2c1` [Compound 22, 4-Methyl-3-(2-((1-methyl-1H-pyrazol-4-yl)amino)quinazolin-6-yl)-N-(3-(trifluoromethyl)phenyl)benzamide], the ErbB4 inhibition ratio result at ErbB4 was “over 50%”. The KDR inhibition ratio entry at KDR is “over 50%”. Also, at EPH-A2, the EPH-A2 inhibition ratio entry is reported as “over 50%”. Further, the “inhibition ratio on ALK” value at ALK stood at 18.5%. Moreover, at AXL, the AXL inhibition ratio entry was “over 50%”. In addition, the c-Src inhibition ratio entry on c-Src was “over 50%”. In addition, half-maximal inhibition against DDR1 (IC50) required 8.13 nM. The FGFR-1 inhibition ratio entry at FGFR-1 was “over 50%”. At VEGFR-1, the VEGFR-1 inhibition ratio entry is “over 50%”. Also, on ABL, the ABL inhibition ratio result was “over 50%”. Also, the inhibition at 0.01 µM at RET (read-out: RET inhibition @10 nmol/L) was greater than 50%. In addition, the inhibition at 0.1 µM at RET (read-out: RET inhibition @100 nmol/L) amounted to 97.2%; on Flt-3 it was 80.3%. For the same compound, in the experiment with PDGFR, the PDGFR inhibition ratio entry was “over 50%”. The “inhibition of DDR2 phosphorylation” value in experiment [2] is given as “high inhibitory activity”.
